Among the data in ChEMBL document CHEMBL1125717, “Synthesis and biological evaluation of cyclopropyl analogues of 2-amino-5-phosphonopentanoic acid” (J Med Chem, 1991) are Ki and IC50 values, retold here.

Molecules are shown by their SMILES.

A short description of assay [1]: Compound was tested in vitro for Non N-methyl-D-aspartate glutamate receptor binding using [3H]- -Kainate. Further details: species or system Rattus norvegicus. The essentials:
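Rat forebrain synaptic membranes (male Sprague–Dawley, 30–45 days old) were treated with 0.04% Triton X-100 for 30 min at 37 °C and washed in 50 mM Tris/acetate pH 7.4. Incubation used 0.5 nM [3H]kainate and graded compound concentrations, with 0.25–0.35 mg/mL membrane, for 60 min at 4 °C. Bound ligand was separated by centrifugation; 0.1 mM kainate defined nonspecific binding. IC50 was derived by logit–log and Ki by Cheng–Prusoff, from ≥3 triplicate experiments.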

Assay [2] has as its target Glutamate NMDA receptor. Briefly: Compound was tested in vitro for N-methyl-D-aspartate glutamate receptor binding using [3H]L-glutamate. It counts as protein-complex assay. Summed up:
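Rat forebrain synaptic plasma membranes (male Sprague–Dawley, 30–45 days old) were pretreated with 0.04% Triton X-100 for 30 min at 37 °C and washed four times in 50 mM Tris/acetate, pH 7.4. Incubation: 10 nM [3H]-L-glutamate, membranes at 0.25–0.35 mg/mL final, 10 min at 4 °C, then filtration through PEI-treated filters. Nonspecific binding: 0.1 mM L-glutamate. IC50 by logit–log; Ki by Cheng–Prusoff. Mean ± SEM, ≥3 experiments in triplicate.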

Assay [3] addresses Glutamate NMDA receptor. Briefly: Compound was tested in vitro for its inhibitory activity against N-methyl-D-aspartate glutamate receptor using [3H]MK-801. It counts as protein-complex assay. The essentials:
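Functional modulation assay on washed rat synaptic membranes pretreated with 0.04% v/v Triton X-100. Incubated 30 min at 25 °C with 5.0 nM [3H]MK-801, 10.0 nM L-glutamate and graded compound concentrations in 50 mM Tris/acetate, pH 7.4. Filter-bound radioactivity counted by scintillation. Nonspecific binding: 60 μM MK-801. IC50 from logit–log transformation. Mean ± SEM, ≥3 experiments in triplicate.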

A short description of assay [4]: Compound was tested in vitro for Non N-methyl-D-aspartate glutamate receptor binding using [3H]kainate. The arrangement: species or system Rattus norvegicus. Summed up:
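Triton X-100-treated (0.04%, 30 min, 37 °C), washed rat forebrain synaptic membranes (male Sprague–Dawley, 30–45 days), 0.25–0.35 mg/mL final in 50 mM Tris/acetate, pH 7.4. Incubated with 0.5 nM [3H]kainate for 60 min at 4 °C; bound ligand separated by centrifugation. Nonspecific binding: 0.1 mM kainate. IC50 by logit–log; Ki by Cheng–Prusoff. Mean ± SEM, ≥3 experiments in triplicate.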

On to `NC(CCCP(=O)(O)O)C(=O)O` (centres undefined), for which the values for the Ki (in assay [1]; at Glutamate NMDA receptor [2]) were above 100 µM and 0.42 µM, respectively.

On to `N[C@@]1(C(=O)O)CC1CCP(=O)(O)O` (some centres undefined), for which, at Glutamate NMDA receptor [3], the midpoint of inhibition, the IC50, lay at 18.1 µM. For the same molecule, the inhibition constant Ki (usually the equilibrium dissociation constant of an inhibitor or competing ligand from its target) in assay [4] is above 100 µM; at Glutamate NMDA receptor [2], 26.7 µM.

In the case of `N[C@]1(C(=O)O)CC1CCP(=O)(O)O` (some centres undefined), inhibition against Glutamate NMDA receptor [3] was half-maximal at 15.2 µM (IC50). Besides, the values for the Ki (in assay [4]; on Glutamate NMDA receptor [2]) were above 100 µM and 18.7 µM, respectively.

In the case of `NC(C(=O)O)C1CC1CCP(=O)(O)O` (centres undefined), the Ki was above 100 µM in assay [4] and above 50 µM at Glutamate NMDA receptor [2].

Turning to `N[C@H](C[C@@H]1CC1P(=O)(O)O)C(=O)O` (some centres undefined), the half-inhibitory concentration (IC50) (commonly the point on the concentration scale where inhibition reaches its midpoint) on Glutamate NMDA receptor [3] was 2.7 µM. Moreover, the Ki was above 100 µM in assay [4] and 1.6 µM on Glutamate NMDA receptor [2].

Regarding `NC(C(=O)O)C1CC1CP(=O)(O)O` (stereo in doubt; 13a), on Glutamate NMDA receptor [3], the IC50 was 22.6 µM. The affinity on Glutamate NMDA receptor [2] corresponds to a Ki of 18.9 µM.

`NC(C(=O)O)C1CC1CP(=O)(O)O` (stereo in doubt; 13b) showed a half-maximal inhibitory concentration (IC50) against Glutamate NMDA receptor [3] of 13.3 µM. In addition, the values for the Ki (in assay [4]; at Glutamate NMDA receptor [2]) were above 100 µM and 9.5 µM, respectively.

For the molecule `NC(C(=O)O)C1CC1CCCP(=O)(O)O` (stereo in doubt; 33c), the Ki in assay [4] is above 100 µM; on Glutamate NMDA receptor [2] it was 12.5 µM.

On to `NC(C(=O)O)C1CC1CCCP(=O)(O)O` (stereo in doubt; 33d), for which the Ki on Glutamate NMDA receptor [2] was above 50 µM.

Molecule `O=C(O)[C@@H]1C[C@H](CP(=O)(O)O)CCN1` [SELFOTEL] displayed an IC50 on Glutamate NMDA receptor [3] of 0.14 µM. In addition, the Ki in assay [4] was above 100 µM; on Glutamate NMDA receptor [2] it was 0.16 µM.
